# Only some compounds are listed: those with a hit (about 2.4% of all), similar ones and a draw of the others.
# GSTO1 inh – GSTO1 inhibition, counter-screen for RBBP9 inhibitors | P78417 | recombinant GSTO1, activity-based probe fluorescence polarization | inhibition, % at 5.96 µM | actives 1.1% (n = 300,000) | AID 1974;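 active = inhibition above the campaign mean inhibition plus 3 SD, cut at about 35% in these data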;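 note: 0% = GSTO1-1 with DMSO and 100% = wells lacking GSTO1-1 enzyme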
# Target sequence (P78417 whole entry, looked up): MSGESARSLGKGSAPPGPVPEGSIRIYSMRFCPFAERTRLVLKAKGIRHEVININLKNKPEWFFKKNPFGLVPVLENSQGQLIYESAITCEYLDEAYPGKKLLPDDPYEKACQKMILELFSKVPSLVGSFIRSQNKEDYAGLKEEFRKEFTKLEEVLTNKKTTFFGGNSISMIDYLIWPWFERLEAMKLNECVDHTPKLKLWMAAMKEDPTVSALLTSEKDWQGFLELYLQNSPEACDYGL
# SIAE inh – blocks human sialic acid acetylesterase. SIAE FP-Rh probe binding, fluorescence polarization. inhibition, % at 9.66 µM. actives 0.69% (n = 370,000). AID 1053197;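 active = inhibition above a cutoff: mean of compounds within the control limits plus 3 SD of those, cut at about 17% in these data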;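 note: 0% = plate median of compound wells and 100% = probe without SIAE protein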
# PAD4 FP inh – blocks human protein arginine deiminase 4 | actives 0.41% (n = 330,000) | AID 485272 | Q9UM07 | recombinant PAD4, RCA probe fluorescence polarization | inhibition, % at 6.36 µM;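 active = percent inhibition above a cutoff equal to the mean of all tested compounds plus 3 SD, cut at about 15% in these data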;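 note: 0% = PAD4 with RCA probe and DMSO and 100% = probe without PAD4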
# TDP2 absorb – TDP2 (human) inhibition, absorbance primary screen. O95551. recombinant TDP2, T5PNP hydrolysis, p-nitrophenol absorbance 415 nm. inhibition, % at 12.8 µM. actives 0.34% (n = 370,000). AID 720702;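 active = inhibition above the mean of all tested compounds plus 3 SD, set per campaign, cut at about 25% in these data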;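 note: 0% = DMSO with enzyme and 100% = buffer with substrate but no TDP2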
# Target sequence (O95551 whole entry, looked up): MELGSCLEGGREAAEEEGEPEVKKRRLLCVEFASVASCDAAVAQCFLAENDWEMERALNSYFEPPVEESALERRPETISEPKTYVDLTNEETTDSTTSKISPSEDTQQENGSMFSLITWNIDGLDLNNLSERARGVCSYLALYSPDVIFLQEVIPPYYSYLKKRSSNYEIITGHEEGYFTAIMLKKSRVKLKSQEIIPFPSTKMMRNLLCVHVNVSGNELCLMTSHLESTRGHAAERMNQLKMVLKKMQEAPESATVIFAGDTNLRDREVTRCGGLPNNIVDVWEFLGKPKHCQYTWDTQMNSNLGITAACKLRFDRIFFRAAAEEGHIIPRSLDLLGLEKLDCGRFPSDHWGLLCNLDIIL
#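 Test system: Human TDP2 enzyme | Reagent: 5 mM T5PNP | Compound dosing: 12.8 µM single point, 1% DMSO | Incubation: Enzyme reaction with compound for 2 h at 37 °C | Technique: p-Nitrophenol epi absorbance | Read-out: % inhibition relative to enzyme-containing and enzyme-free wells | Benchmarks: High control without enzyme, low control DMSO plus TDP2 | Replicates: Singlicate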
# TCR CD3 inh – inhibitors of human TCR-CD3 interaction. inhibition, % at 9.4 µM. actives 0.37% (n = 360,000). AID 651800. TAMRA-labeled TCR probe fluorescence, biochemical; in the data active = inhibition above about 19%;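 note: recombinant mutant TCR 2C K166C tagged with TAMRA read by polarization; 0% = receptor in buffer alone and 100% = receptor with positive control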
# Apaf-1 inh – inhibitors of human Apaf-1 apoptosome | reconstituted apoptosome caspase-3 activity, DEVD-Rh110 fluorescence | inhibition, % at 20 µM | actives 0.71% (n = 330,000) | AID 489030; active = inhibition of at least 40% at 20 µM;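 note: plate controls were DMSO wells for no effect and DEVD-CHO caspase inhibitor wells for full effect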
#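 Medium: Hepes buffer, pH 7.5 / System: biochemical Apaf-1 apoptosome reconstitution / Measured by: Rh110 fluorescence, excitation 480 nm, emission 540 nm / Times: compound with Apaf-1, dATP, procaspase-3 30 min, then 50 min reaction, room temperature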
# TDP2 confirm – confirmation of human TDP2 inhibitors. shares compounds with TDP2 absorb. recombinant human TDP2, absorbance read-out. inhibition, % at 12.8 µM. actives 22% (n = 1,100); in the data active = inhibition above about 25%;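 note: 0% = vehicle with enzyme and 100% = no enzyme buffer only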
# The depositor's hits bear a star; · = no result shown.
SMILES,GSTO1 inh,SIAE inh,PAD4 FP inh,TDP2 absorb,TCR CD3 inh,Apaf-1 inh,TDP2 confirm
COc1ccc(C(NCC(=O)Nc2c(C)cccc2C)c2ccccc2)cc1 (stereo not given),-4,9,0,21,2,13,·
COc1ccc2nc(SCC(=O)NCc3ccccc3)[nH]c2c1,·,3,·,60*,-6,-1,-2
C=CCOc1cccc(C2C(C(=O)c3ccco3)=C(O)C(=O)N2Cc2ccco2)c1 (stereo not given),5,2,-8,-14,-9,4,·
CC1CCC(C(C)C)C(OC(=O)C2=C3c4ccccc4S(=O)(=O)N3CC2)C1 (stereo not given),-4,-3,-4,2,-5,-2,·
CCOC(=O)C1CCN(c2cc3c(cc2NC(=O)c2ccccc2Cl)n(C)c(=O)n3C)CC1,-6,2,0,2,6,21,·
COc1cccc(C(C(=O)NC(C)(C)C)N(Cc2ccc(C)cc2)C(=O)CCC(=O)Nc2cc(C)on2)c1OC (stereo not given),8,-2,1,31*,3,16,-8
CCOC(=O)C1Nc2c(F)cc(C)cc2C2c3ccccc3CC12 (stereo not given),-4,7,0,3,1,13,·
CN(CC(=O)Nc1ccccc1Cl)C(=O)COC(=O)c1ccc([N+](=O)[O-])s1,·,11,13,30*,-6,12,19
O=C(O)C1=C[C@H](c2csc3ccccc23)C[C@H](OCc2ccc(CO)cc2)O1,1,4,-2,0,-5,1,·
COc1ccc(N(C)C(=O)Nc2ccc3c(c2)nnn3C)cc1,0,0,-3,-15,-11,-7,·
CCCc1cc(=O)oc2c3c(cc(OCC(=O)N[C@@H](C)C(=O)O)c12)OC(C)(C)CC3,-7,-3,-8,4,1,2,·
Cc1cc(NC(=O)C2C3C(=O)N(Cc4ccc(Cl)cc4)C(C(=O)NCc4ccccc4)C34C=CC2(C)O4)no1 (stereo not given),-4,-4,-5,-19,4,6,·
NNc1nc(C(F)(F)F)nc2ccccc12,-13,6,-3,11,1,-4,·
COc1cc(S(=O)(=O)N2CCN(C(=O)c3ccco3)CC2)c(OC)cc1C,-1,0,-4,-9,-1,4,·
Cc1cc2nc(NCCCO)n(CC(=O)c3cc(C(C)(C)C)c(O)c(C(C)(C)C)c3)c2cc1C,5,9,-2,-1,-1,27,·
O=S(=O)(CC=CCS(=O)(=O)c1ccccc1)c1ccccc1,·,0,·,6,-4,·,·
OCCNc1ncnc2c1sc1nc(N3CCOCC3)c3c(c12)CCC3,-6,-9,2,27*,7,4,-4
Cc1ccc(NC(=O)C2CCN(C(=O)[C@@H]3Cc4ccccc4CN3)CC2)c(C)c1,4,8,-3,25*,-2,-72,2
Cc1ccc(NC(=O)CN2C(=O)NC3(CCc4ccccc43)C2=O)cc1S(=O)(=O)N1CCCCC1 (stereo not given),-5,-6,-4,90*,5,21,-13
CCCCOC(=O)c1cc(C)nc2ccc(Br)cc12,1,-6,-5,-3,7,5,·
CCOC(=O)c1c(CN2CCC(C)CC2)oc2ccc(OC)cc12,-6,1,2,-17,0,-1,·
COc1ccc(OC)c(C(=O)COC(=O)c2ccc(C)o2)c1,-6,9,3,29*,-9,13,5
CSc1nc2ccsc2c(=O)n1-c1ccccn1,-6,-1,0,60*,6,-5,9
CCc1ccccc1NC(=O)c1cccc(NC(=O)/C=C/c2ccco2)c1,-6,-15,0,-7,-6,10,·
Cc1ccc(S(=O)(=O)NCCC(=O)OCn2nnc3ccccc3c2=O)cc1,3,5,-2,5,1,7,·
SMILES,GSTO1 inh,SIAE inh,PAD4 FP inh,TDP2 absorb,TCR CD3 inh,Apaf-1 inh,TDP2 confirm
COc1ccc(OC)c(C2C(C#N)=C(N)Oc3c2c(C)nn3-c2cccc(Cl)c2)c1 (stereo not given),20,10,35*,82*,-11,-4,8
CCN(CC1COc2ccccc2O1)C(=O)c1ccc(Cl)c(S(=O)(=O)N2CC(C)OC(C)C2)c1 (stereo not given),0,-3,-2,-1,-2,15,·
O=C1Nc2c(Cl)cc(Cl)cc2C1=O,·,-2,·,49*,-3,·,54*
CCOc1ccc(NC2=C(OC)C(=O)c3ccccc3C2=O)cc1,40*,6,-14,26*,-12,29,22
Cc1ccc(-n2c(C)cc(/C=N/NC(N)=S)c2C)cc1,1,10,-8,-6,-2,6,·
O=c1[nH]c2c(s1)C(c1ccco1)C1C3CCC(C3)C1S2 (stereo not given),-21,10,-6,34*,-5,23,7
CCN(CC(=O)Nc1ccc2c(c1)OCCO2)C(=O)C1CCCCC1,7,1,5,3,-4,11,·
COc1ccccc1NC(=O)COC(=O)c1ccc([N+](=O)[O-])s1,34,-6,-4,32*,-3,23,24
CCCCCCSc1cccc(-c2nc3ccccn3c2NCc2ccccc2)c1,·,11,0,-3,-1,29,·
CC(c1ccco1)N(C(=O)c1cc(Cl)cc(Cl)c1)c1ccccn1 (stereo not given),5,-7,3,-12,5,14,·
O=C(Cc1c(F)cccc1Cl)Nc1ccccc1N1CCCCC1,3,2,-1,1,1,17,·
Cc1ccc(C(c2c(C)[nH][nH]c2=O)c2c(C)[nH][nH]c2=O)cc1,22,4,-6,33*,9,8,-2
Nc1cc(S(=O)(=O)O)cc([N+](=O)[O-])c1O,0,12,-10,50*,7,-110,3
COC(=O)c1cc(NC(=O)c2cc3ccccc3o2)cc(C(=O)OC)c1,5,7,3,26*,7,3,1
CCN(CC)C(=O)[C@H]1C[C@H](CC(=O)NCCCN(C)C)C(=O)N2CCc3c([nH]c4cc(-c5ccco5)ccc34)[C@]12C,·,1,-7,2,-4,35,·
CCOC(=O)C1=C(Cc2ccc(C)cc2)C(=O)c2ccccc2C1=O,17,-4,-44,31*,-15,15,27*
C=CCSc1nnc(NC(=O)C2=COCCO2)s1,-4,-6,1,7,-1,-3,·
C=CCn1c(Sc2nc(C)cs2)nc2c1c(=O)[nH]c(=O)n2C,8,-4,0,-2,5,-6,·
Cc1cccc(CN2CCSCC2)c1,5,5,-4,27*,7,-15,-2
Cc1ccc(C2CC(=O)Nc3cc4c(cc32)OCCO4)s1 (stereo not given),-3,6,-4,-3,1,7,·
CCCC1=[N+](CC(=O)c2ccc(Br)cc2)CCn2cccc21,2,9,-6,30*,3,-1,5

# Compound activity: PubChem BioAssay, several laboratories
